# Assay results published in ChEMBL document CHEMBL1649110, “Pharmacodynamics of minocycline against Staphylococcus aureus in an in vitro pharmacokinetic model” (Antimicrob Agents Chemother, 2008).
# Activity calls are given as the source filed them. The rule behind the calls is not given here.
# Assays:
# Staphylococcus aureus [1] = assay: Bactericidal activity against Staphylococcus aureus infected in in vitro hollow-fiber PK model at 400 mg administered every 24 hrs; type: functional, organism-based
# Staphylococcus aureus [2] = assay: Bactericidal activity against Staphylococcus aureus assessed as viable bacterial count at 2 times MIC; type: functional
# Staphylococcus aureus [3] = assay: Bactericidal activity against Staphylococcus aureus assessed as log reduction in bacterial count; type: functional
# Staphylococcus aureus [4] = assay: Bactericidal activity against Staphylococcus aureus infected in in vitro hollow-fiber PK model at 200 mg administered every 24 hrs; type: functional, organism-based
# Staphylococcus aureus [5] = assay: Bactericidal activity against Staphylococcus aureus assessed as viable bacterial count at 4 times MIC; type: functional
# Staphylococcus aureus [6] = assay: Bactericidal activity against Staphylococcus aureus infected in in vitro hollow-fiber PK model at 100 mg administered every 12 hrs; type: functional, organism-based
# Staphylococcus aureus [7] = assay: Bactericidal activity against Staphylococcus aureus infected in in vitro hollow-fiber PK model at 200 mg administered every 12 hrs; type: functional, organism-based
# [8] = Cmax in simulated human serum in in vitro hollow-fiber PK model at 600 mg administered every 24 hrs by HPLC; type: ADME, organism-based; design: dose 600 mg; conditions: in vitro hollow-fiber PK model simulating human serum
# [9] = Tmax in simulated human serum in in vitro hollow-fiber PK model at 600 mg administered every 24 hrs; type: ADME, cell-free; conditions: in vitro hollow-fiber PK model simulating human serum
# Staphylococcus aureus [10] = assay: Antibacterial activity against Staphylococcus aureus in murine thigh infection model; type: functional; conditions: Thigh muscle
# [11] = T>MIC in Staphylococcus aureus infected neutropenic mouse thigh infection model; type: functional, Thigh muscle
# [12] = Tmax in simulated human serum in in vitro hollow-fiber PK model at 1 g administered every 12 hrs; type: ADME, cell-free; conditions: in vitro hollow-fiber PK model simulating human serum
# In short: (§1)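 Free vancomycin 1 g q12h simulated in a hollow-fiber model at 37°C with 25% Mueller-Hinton broth. […] Dosed into the dosing chamber at 0 and 12 h. Samples were taken at 0, 1, 2, 3, 4, 5, 6, 12 and 24 h, and concentrations measured by fluorescence polarization immunoassay. Triplicate experiments.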
# Staphylococcus aureus [13] = assay: Antibacterial activity against Staphylococcus aureus SMH 26910 after 24 hrs by Etest; type: functional; conditions: SMH 26910, 24 h
# [14] = Cmax in simulated human serum in in vitro hollow-fiber PK model at 1 g administered every 12 hrs by fluorescence polarization immunoassay method; type: ADME, organism-based; design: dose 1 g; conditions: in vitro hollow-fiber PK model simulating human serum; in short: as §1
# [15] = Half life in simulated human serum in in vitro hollow-fiber PK model at 1 g administered every 12 hrs; type: ADME, cell-free; conditions: in vitro hollow-fiber PK model simulating human serum; in short: as §1
# Staphylococcus aureus [16] = assay: Bactericidal activity against methicillin-resistant Staphylococcus aureus infected in rabbit at 50 mg/kg of body weight administered every 8 hrs measured after 72 hrs; type: functional
# Staphylococcus aureus [17] = assay: Antibacterial activity against methicillin-resistant Staphylococcus aureus SMH 32985 after 24 hrs by Etest; type: functional; conditions: SMH 32985, 24 h
# Staphylococcus aureus [18] = assay: Antibacterial activity against methicillin-resistant Staphylococcus aureus SMH 32024 after 24 hrs by Etest; type: functional; conditions: SMH 32024, 24 h
# Staphylococcus aureus [19] = assay: Bactericidal activity against Staphylococcus aureus assessed as reduction log reduction in viable bacterial count at 0.5 to 1 times MIC; type: functional
# Staphylococcus aureus [20] = assay: Antibacterial activity against methicillin-resistant Staphylococcus aureus SMH 32985 infected in in vitro hollow-fiber model assessed as log reduction in viable bacterial count at 100 mg after 12 hrs; type: functional
# Staphylococcus aureus [21] = assay: Antibacterial activity against methicillin-resistant Staphylococcus aureus SMH 32024 infected in in vitro hollow-fiber model assessed as log reduction in viable bacterial count at 100 mg after 12 hrs; type: functional
# Staphylococcus aureus [22] = assay: Ratio of AUC to MIC in methicillin-resistant Staphylococcus aureus infected in in vitro hollow-fiber PK model at 100 mg after 24 hrs; type: functional
# Staphylococcus aureus [23] = assay: Ratio of AUC to MIC in methicillin-resistant Staphylococcus aureus infected in in vitro hollow-fiber PK model at 100 mg after 8 hrs; type: functional
# Staphylococcus aureus [24] = assay: Antibacterial activity against Staphylococcus aureus SMH 26910 infected in in vitro hollow-fiber model assessed as log reduction in viable bacterial count at 100 mg after 12 hrs; type: functional
# In short: (§2)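 Hollow-fiber model at 37°C in 25% Mueller-Hinton broth with a peripheral-compartment inoculum of 10^6 CFU/ml. […] Samples were taken at 0–24 h and counted on nutrient agar (detection limit 2.0 x 10^2 CFU/ml). Run in triplicate.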
# Staphylococcus aureus [25] = assay: Antibacterial activity against Staphylococcus aureus SMH 31236 after 24 hrs by Etest; type: functional; conditions: SMH 31236, 24 h
# [26] = T>MIC in Staphylococcus aureus infected rabbit; type: functional
# Staphylococcus aureus [27] = assay: Antibacterial activity against methicillin-resistant Staphylococcus aureus SMH 32024 infected in in vitro hollow-fiber model assessed as log reduction in viable bacterial count at 100 mg administered every 12 hrs measured after 24 hrs; type: functional
# In short: (§3)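 Hollow-fiber model at 37°C, 25% Mueller-Hinton broth, 10^6 CFU/ml inoculum in the peripheral compartment. […] Viable counts on nutrient agar (detection limit 2.0 x 10^2 CFU/ml). Read-out is log change in count at 24 h versus start. Triplicate.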
# Staphylococcus aureus [28] = assay: AUBKC (24 hrs) in […] Staphylococcus aureus SMH 26910 infected in in vitro hollow-fiber PK model at 100 mg administered every 12 hrs; type: functional
# In short: (§4)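 Peripheral compartment inoculated to 10^6 CFU/ml. Samples at 0–24 h were spiral-plated on nutrient agar (detection limit 2.0 x 10^2 CFU/ml). Area under the bacterial kill curve was taken over 0–24 h. Triplicate runs.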
# Staphylococcus aureus [29] = assay: Bactericidal activity against methicillin-resistant Staphylococcus aureus infected in rabbit at 6 mg/kg of body weight administered every 8 hrs measured after 72 hrs; type: functional
# [30] = Half life in human serum; type: ADME, cell-free
# Staphylococcus aureus [31] = assay: Antibacterial activity against Staphylococcus aureus SMH 31236 infected in in vitro hollow-fiber model assessed as log reduction in viable bacterial count at 100 mg after 12 hrs; type: functional; in short: as §2
# Staphylococcus aureus [32] = assay: Ratio of AUC to MIC in methicillin-resistant Staphylococcus aureus infected in in vitro hollow-fiber PK model at 100 mg administered every 12 hrs; type: functional
# Staphylococcus aureus [33] = assay: Antibacterial activity against methicillin-resistant Staphylococcus aureus SMH 32985 infected in in vitro hollow-fiber model assessed as log reduction in viable bacterial count at 100 mg administered every 12 hrs measured after 24 hrs; type: functional; in short: as §3
# [34] = Cmax in simulated human serum in in vitro hollow-fiber PK model at 100 mg administered every 12 hrs; type: ADME, organism-based; design: dose 100 mg; conditions: in vitro hollow-fiber PK model simulating human serum
# In short: (§5)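 Samples were taken at 0, 1, 2, 3, 4, 5, 6, 12 and 24 h. Concentrations were measured by bioassay on Penassay seed agar with Bacillus subtilis as indicator. Triplicate runs.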
# Staphylococcus aureus [35] = assay: AUBKC (24 hrs) in methicillin-resistant Staphylococcus aureus SMH 32985 infected in in vitro hollow-fiber PK model at 100 mg administered every 12 hrs; type: functional; in short: as §4
# Staphylococcus aureus [36] = assay: Antibacterial activity against Staphylococcus aureus SMH 31236 infected in in vitro hollow-fiber model assessed as log reduction in viable bacterial count at 100 mg administered every 12 hrs measured after 24 hrs; type: functional; in short: as §2
# Staphylococcus aureus [37] = assay: AUBKC (24 hrs) in methicillin-resistant Staphylococcus aureus SMH 32024 infected in in vitro hollow-fiber PK model at 100 mg administered every 12 hrs; type: functional; in short: as §4
# Staphylococcus aureus [38] = assay: Antibacterial activity against Staphylococcus aureus SMH 26910 infected in in vitro hollow-fiber model assessed as log reduction in viable bacterial count at 100 mg administered every 12 hrs measured after 24 hrs; type: functional; in short: as §2
# [39] = Tmax in simulated human serum in in vitro hollow-fiber PK model at 100 mg administered every 12 hrs; type: ADME, cell-free; conditions: in vitro hollow-fiber PK model simulating human serum; in short: as §5
# Staphylococcus aureus [40] = assay: AUBKC (24 hrs) in methicillin-resistant Staphylococcus aureus SMH 31236 infected in in vitro hollow-fiber PK model at 100 mg administered every 12 hrs; type: functional; in short: as §4
# [41] = Half life in simulated human serum in in vitro hollow-fiber PK model at 100 mg administered every 12 hrs; type: ADME, cell-free; conditions: in vitro hollow-fiber PK model simulating human serum; in short: as §5
# Staphylococcus aureus [42] = assay: Ratio of AUC to MIC in methicillin-resistant Staphylococcus aureus infected in in vitro hollow-fiber PK model at 100 mg after 12 hrs; type: functional
smiles,measurement,setting,value
C[C@H]1c2cccc(O)c2C(=O)C2=C(O)[C@]3(O)C(=O)C(C(N)=O)=C(O)[C@@H](N(C)C)[C@@H]3[C@@H](O)[C@@H]21.O [DOXYCYCLINE],Activity,Staphylococcus aureus [1],Active
same,fold change (FC),Staphylococcus aureus [2],0.5
same,Activity,Staphylococcus aureus [3],Active
same,Activity,Staphylococcus aureus [4],Active
same,fold change (FC),Staphylococcus aureus [5],0.5
same,Activity,Staphylococcus aureus [6],Active
same,Activity,Staphylococcus aureus [7],Active
CO[C@H]1/C=C/O[C@@]2(C)Oc3c(C)c(O)c4c(O)c(c(/C=N/N5CCN(C)CC5)c(O)c4c3C2=O)NC(=O)/C(C)=C\C=C\[C@H](C)[C@H](O)[C@@H](C)[C@@H](O)[C@@H](C)[C@H](OC(C)=O)[C@@H]1C [RIFAMPIN],Cmax,[8],2000 ng/mL
same,Tmax,[9],1.2 h
CN(C)c1cc(NC(=O)CNC(C)(C)C)c(O)c2c1C[C@H]1C[C@H]3[C@H](N(C)C)C(O)=C(C(N)=O)C(=O)[C@@]3(O)C(O)=C1C2=O [TIGECYCLINE],Activity,Staphylococcus aureus [3],Active
same,Log reduction in bacterial count,Staphylococcus aureus [3],2
same,MIC,Staphylococcus aureus [10],0.125 µg/mL
same,fT>MIC,[11],>50%
CN[C@H](CC(C)C)C(=O)N[C@H]1C(=O)N[C@@H](CC(N)=O)C(=O)N[C@H]2C(=O)N[C@H]3C(=O)N[C@H](C(=O)N[C@H](C(=O)O)c4cc(O)cc(O)c4-c4cc3ccc4O)[C@H](O)c3ccc(c(Cl)c3)Oc3cc2cc(c3O[C@@H]2O[C@H](CO)[C@@H](O)[C@H](O)[C@H]2O[C@H]2C[C@](C)(N)[C@H](O)[C@H](C)O2)Oc2ccc(cc2Cl)[C@H]1O [VANCOMYCIN],Tmax,[12],1 h
same,MIC,Staphylococcus aureus [13],1.5 µg/mL
same,Cmax,[14],15000 ng/mL
same,half-life,[15],6 h
same,log10 CFU/g,Staphylococcus aureus [16],4.8 log10 CFU/g
same,MIC,Staphylococcus aureus [17],1.5 µg/mL
same,MIC,Staphylococcus aureus [18],1.5 µg/mL
CN(C)c1ccc(O)c2c1C[C@H]1C[C@H]3[C@H](N(C)C)C(O)=C(C(N)=O)C(=O)[C@@]3(O)C(O)=C1C2=O [MINOCYCLINE],FC,Staphylococcus aureus [19],1.5
same,FC,Staphylococcus aureus [20],0.5
same,FC,Staphylococcus aureus [21],0.8
same,RatioAUC/MIC,Staphylococcus aureus [22],1.6
same,RatioAUC/MIC,Staphylococcus aureus [23],1.7
same,FC,Staphylococcus aureus [24],1.9
same,MIC,Staphylococcus aureus [25],0.75 µg/mL
same,fT>MIC,[26],100%
same,FC,Staphylococcus aureus [27],0.2
same,fold change (FC),Staphylococcus aureus [28],77.6
same,log10 CFU/g,Staphylococcus aureus [29],5.3 log10 CFU/g
same,half-life,[30],12 h
same,MIC,Staphylococcus aureus [13],0.06 µg/mL
same,Log reduction in bacterial count,Staphylococcus aureus [3],1.5
same,FC,Staphylococcus aureus [31],1.6
same,RatioAUC/MIC,Staphylococcus aureus [32],200
same,FC,Staphylococcus aureus [33],0.8
same,Cmax,[34],600 ng/mL
same,fold change (FC),Staphylococcus aureus [35],79.7
same,FC,Staphylococcus aureus [36],0.1
same,fold change (FC),Staphylococcus aureus [37],77.2
same,FC,Staphylococcus aureus [38],1.4
same,Tmax,[39],2.3 h
same,fold change (FC),Staphylococcus aureus [40],98.4
same,half-life,[41],12 h
same,MIC,Staphylococcus aureus [17],0.04 µg/mL
same,RatioAUC/MIC,Staphylococcus aureus [42],2.1
same,MIC,Staphylococcus aureus [18],0.19 µg/mL
